The record followed here is ChEMBL document CHEMBL3244368, “[3-(1,4-Cyclohexadienyl)-L-alanine,8-lysine]vasopressin: synthesis and some pharmacological properties” (J Med Chem, 1979).

The structures appear in SMILES notation. Starred links: 1 amine or outer side, 2 acyl side, 3 side chain; linkers in the order of their positions; H or OH if unused. Positions of bridges follow the written chain, without caps; N, C: chain ends. Non-standard residues stand in square brackets, D forms with d. Residues, ends and D or L forms follow the SMILES beside them. X1 = O=C([C@H](CC1=CCC=CC1)N[*:1])[*:2]; 2Thi = N[C@@H](Cc1cccs1)C(=O)O

For data set [1], the system named is Rattus norvegicus. Briefly: Antidiuretic activity in iv dosed water loaded rat. The data set is classed as functional, Urine. The method, boiled down: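 Water-loaded rats under ethanol anesthesia, peptide given intravenously. Potency referenced to the USP Posterior Pituitary Reference Standard.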
For data set [2], the species on record is Rattus norvegicus. The data set is described as follows: Vasopressor activity in phenoxybenzamine-treated rat. Format: functional. Summed up:
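Phenoxybenzamine-treated rats under urethane anesthesia. Potency referenced to the USP Posterior Pituitary Reference Standard.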

Data set [3] can be described thus: Stability of the compound in 0.2 M potassium phosphate buffer at […] assessed as hydrolysis by measuring Tyr level in presence of alpha-amylase preparation and cyclohexadiene. Format: ADME. Summed up:
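Aspergillus oryzae α-amylase preparation, 1 mg per 0.9 µmol peptide, in potassium phosphate buffer pH 7, with 1,4-cyclohexadiene (10 µL) and toluene, under N2, 37 °C, 17 h. Adjusted to pH 2.2 for amino acid analysis. Phe from a control of constituent amino acids plus enzyme subtracted to give Phe in residue 3.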

A short description of data set [4]: Oxytocic activity in isolated rat uterus strips in Mg2+-free van Dyke-Hastings solution.
Data set [5] in a line: Stability of the compound in potassium phosphate buffer at pH 7 assessed as hydrolysis by measuring Phe level in presence of alpha-amylase preparation and cyclohexadiene.
Data set [6] can be described thus: Stability of the compound in potassium phosphate buffer at pH 7 assessed as hydrolysis by measuring DiHPe level in presence of alpha-amylase preparation and cyclohexadiene.
For data set [7], the species on record is Gallus gallus. The data set is described as follows: Vasodepressor activity in chicken. The data set is classed as functional.
Data set [8] in a line: Stability of the compound in 0.2 M potassium phosphate buffer at pH 7.7 assessed as hydrolysis by measuring Ile/Phe + DiHPe level in presence of alpha-amylase preparation. The data set is classed as ADME.
Data set [9] in a line: Stability of the compound in 0.2 M potassium phosphate buffer at pH 7.7 assessed as hydrolysis by measuring Tyr level in presence of alpha-amylase preparation. The data set is classed as ADME.
Data set [10] in a line: Stability of the compound in 0.2 M potassium phosphate buffer at pH 7.7 assessed as hydrolysis by measuring Leu/Lys level in presence of alpha-amylase preparation. The data set is classed as ADME.
Data set [11] is described as follows: Stability of the compound in 0.2 M potassium phosphate buffer at pH 7.7 assessed as hydrolysis by measuring Gly level in presence of alpha-amylase preparation. Format: ADME.
Data set [12] is described as follows: Stability of the compound in phosphate buffer at pH 7.5 in presence of rat kidney homogenates. The data set is classed as ADME, tissue-based. The following applies: tissue homogenate. The method, boiled down: (§1)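 DiHPhe incubated with rat kidney or liver homogenate in phosphate buffer, pH 7.5, then checked for conversion to Phe.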
Data set [13] is described as follows: Stability of the compound in phosphate buffer at pH 7.5 in presence of rat liver homogenates. Format: ADME, tissue-based. As to conditions: tissue homogenate. Summed up: as §1
Data set [14] in a line: Oxytocic activity in isolated rat uterus strips in Mg2+-free solution.

Consider `NCCCC[C@H](NC(=O)[C@@H]1CCCN1C(=O)[C@@H]1CSSC[C@H](N)C(=O)N[C@@H](Cc2ccc(O)cc2)C(=O)N[C@@H](CC2=CCC=CC2)C(=O)N[C@@H](CCC(N)=O)C(=O)N[C@@H](CC(N)=O)C(=O)N1)C(=O)NCC(N)=O` (H-CY[X1]QNCPKG-NH2; disulfide 1-6), for which the values for the Activity in [1], in data set [2] and in data set [4] were 125 U/mg, 129 U/mg and 6 U/mg, respectively. For the same molecule, the values for the Drug degradation in data set [3], in data set [5] and in data set [6] were 89 mol%, 8.7 mol% and 66 mol%, respectively.
With `NCCCC[C@H](NC(=O)[C@@H]1CCCN1C(=O)[C@@H]1CSSC[C@H](N)C(=O)N[C@@H](Cc2ccc(O)cc2)C(=O)N[C@@H](Cc2ccccc2)C(=O)N[C@@H](CCC(N)=O)C(=O)N[C@@H](CC(N)=O)C(=O)N1)C(=O)NCC(N)=O` [LYPRESSIN], the Activity in data set [7] is 40 U/mg; in data set [1] it was 212 U/mg; in data set [2], 258 U/mg; in data set [4], 5 U/mg. The Drug degradation in [8] came to 113 mol%; in data set [9], 100 mol%; in data set [10], 101 mol%; in [11], 73 mol%.
Consider `N=C(N)NCCC[C@H](NC(=O)[C@@H]1CCCN1C(=O)[C@@H]1CSSC[C@H](N)C(=O)N[C@@H](Cc2ccc(O)cc2)C(=O)N[C@@H](Cc2ccccc2)C(=O)N[C@@H](CCC(N)=O)C(=O)N[C@@H](CC(N)=O)C(=O)N1)C(=O)NCC(N)=O` [VASOPRESSIN], for which the Activity came to 57 U/mg in [7], 429 U/mg in data set [1], 380 U/mg in [2] and 16 U/mg in data set [4].
For `NCCCC[C@H](NC(=O)[C@@H]1CCCN1C(=O)[C@@H]1CSSC[C@H](N)C(=O)N[C@@H](Cc2ccc(O)cc2)C(=O)N[C@@H](Cc2cccs2)C(=O)N[C@@H](CCC(N)=O)C(=O)N[C@@H](CC(N)=O)C(=O)N1)C(=O)NCC(N)=O` (H-CY[2Thi]QNCPKG-NH2; disulfide 1-6), the Activity is reported as 87 U/mg in data set [7], 332 U/mg in [1], 243 U/mg in [2] and 19 U/mg in data set [4].
For `CC[C@H](C)[C@@H]1NC(=O)[C@H](Cc2ccc(O)cc2)NC(=O)[C@@H](N)CSSC[C@@H](C(=O)N2CCC[C@H]2C(=O)N[C@@H](CCCCN)C(=O)NCC(N)=O)NC(=O)[C@H](CC(N)=O)NC(=O)[C@H](CCC(N)=O)NC1=O` (H-CYIQNCPKG-NH2; disulfide 1-6), the Activity in data set [7] is recorded as 190 U/mg; in data set [1] it was 24 U/mg; in data set [2] it was 130 U/mg; in [4], 78 U/mg.
Consider `CC[C@H](C)[C@@H]1NC(=O)[C@H](Cc2ccc(O)cc2)NC(=O)[C@@H](N)CSSC[C@@H](C(=O)N2CCC[C@H]2C(=O)N[C@@H](CCCNC(=N)N)C(=O)NCC(N)=O)NC(=O)[C@H](CC(N)=O)NC(=O)[C@H](CCC(N)=O)NC1=O` [ARGIPRESTOCIN] (H-CYIQNCPRG-NH2; disulfide 1-6), for which the Activity in data set [7] came out at 286 U/mg; in [1], 245 U/mg; in data set [2], 243 U/mg; in [4] it was 114 U/mg.
Turning to `N[C@@H](CC1=CCC=CC1)C(=O)O`, the Stability entry in [12] and in data set [13] was “Stable” in each case.
For the molecule `NCCCC[C@H](NC(=O)[C@@H]1CCCN1C(=O)[C@@H]1CSSC[C@H](N)C(=O)N[C@@H](Cc2ccc(O)cc2)C(=O)N[C@@H](Cc2ccc(O)cc2)C(=O)N[C@@H](CCC(N)=O)C(=O)N[C@@H](CC(N)=O)C(=O)N1)C(=O)NCC(N)=O` (H-CYYQNCPKG-NH2; disulfide 1-6), the Activity in data set [7] is reported as 0.08 U/mg; in [1], 0.18 U/mg; in [2] it was 0.07 U/mg; in data set [14] it was “<=0.01 U/mg”.
In the case of `NCCCC[C@H](NC(=O)[C@@H]1CCCN1C(=O)[C@@H]1CSSC[C@H](N)C(=O)N[C@@H](Cc2ccc(O)cc2)C(=O)N[C@@H](CO)C(=O)N[C@@H](CCC(N)=O)C(=O)N[C@@H](CC(N)=O)C(=O)N1)C(=O)NCC(N)=O` (H-CYSQNCPKG-NH2; disulfide 1-6), the Activity is reported as under 0.01 U/mg in data set [7], 0.08 U/mg in [1], under 0.01 U/mg in data set [2] and under 0.01 U/mg in data set [4].
